Consider one compound from PubChem BioAssay AID463172 (The Scripps Research Institute Molecular Screening Center, 2010).

This assay has as its system HEK293T RORa/G6PC promoter luciferase, 20 h. Description: G6PC promoter luciferase repression, IC50 – cell-based, luminescence, dose response, counter-screen for RORA inverse agonist project, late-stage follow-up (AID 463172). Put shortly:
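Assay system: HEK293T cells with RORa, SRC-2 and G6PC-luciferase reporter. Doses: 10-point dilution series, highest nominal dose 10 µM. Schedule: 20 h compound exposure after 24 h bulk transfection. Measured by: luciferase luminescence from G6PC promoter reporter. Control set: DMSO vehicle-treated cells as normalization reference.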
On the technique in general: A counterscreen serves to expose hits that act by an unwanted route or on another target.

pIC50: −log10 of the molar value.

`O=S(=O)(Nc1ccc(C(O)(C(F)(F)F)C(F)(F)F)cc1)c1cccs1`: the pIC50 was 5.85.

For orientation: pIC50 means −log10 of the IC50, conventionally taken in molar units.
